Source: ChEMBL document CHEMBL4513216, “Probing the Open Global Health Chemical Diversity Library for Multistage-Active Starting Points for Next-Generation Antimalarials” (ACS Infect Dis, 2020)

Assay: Toxicity liver stage against HepG2, at 10uM
Assay type: cell-based
Set-up: test concentration 10 uM, cell line HepG2-A16-CD81EGFP
Conditions: human, HepG2-A16-CD81EGFP cells; read-out: INHIBITION
Procedure, shortened: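 Uninfected HepG2-A16-CD81EGFP cells, 3 × 10^3 per well, 1536-well, plated on prespotted compound at 10 μM final, parasite-free screening media added to match infected plates; puromycin 10 μM positive, DMSO 0.5% negative; run in parallel with 48 h PbLuc assay at 37 °C, 5% CO2; viability by CellTiter-Glo luminescence, normalized to controls.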

Compound	cytotoxicity at 10 µM [%]
CC(C)NC(=O)NC[C@H]1OC[C@@H](NCc2cccs2)[C@@H]1O	-1.48
O=C(NC[C@H]1OC[C@@H](NCc2ccccc2F)[C@@H]1O)Nc1ccccc1	-7.3
Cc1cc(C)nc(N2CCCC(C(=O)Nc3n[nH]c(C(C)C)n3)C2)n1 (stereo unspecified)	8.04
O=S(=O)(c1ccc(Cl)cc1)N1C[C@@H]2CCN[C@@H]2C1	-1.89
CCc1cnc(N2CCC3(CCN(CC)C3=O)CC2)nc1	1.61
CNC(=O)N1CCC2(CC1)CN(C)c1ccc(F)cc12	-4.78
c1ccc(NCc2cn3c(n2)CN(Cc2ccoc2)CC3)nc1	10.4
CCOCC1CN(CCOCc2ccccc2)Cc2c1cnn2C (stereo unspecified)	-132
Fc1cnc(N2CCOCC3(CCCN(c4cnccn4)C3)C2)nc1 (stereo unspecified)	10.6
CCN1C(=O)[C@]2(CC[C@@H]3CN(C(=O)NCC(C)C)C[C@@H]32)N=C1C	9.16
Cc1cc(O)c(OCC(=O)/N=c2\[nH]c(C)cs2)cn1	6.36
CN(C(=O)c1ccccn1)c1nnc(C2CCOC2)s1 (stereo unspecified)	0.07
CN(C)Cc1cc(C2CCCN(S(=O)(=O)c3cccc(Cl)c3)C2)nn1C (stereo unspecified)	0.288
CCn1cc(-c2nccnc2C2CCCN(C(C)=O)C2)cn1 (stereo unspecified)	-6.03
c1cc(C2CCCN2CC2CC2)n[nH]1 (stereo unspecified)	-1.75
CNC(=O)c1cn[nH]c1C1CCN(Cc2sccc2C)C1 (stereo unspecified)	-21.2
c1cnc(-c2cnc(N3CCCCC3)nc2C2CCCO2)cn1 (stereo unspecified)	-7.16
Cc1n[nH]cc1C(=O)N1CCCC(c2cccc(-n3ccnc3)n2)C1 (stereo unspecified)	-9.69
O=C(NC1CC1)c1cc(C(F)(F)F)cc(C(F)(F)F)n1	6
COc1ccc(C2(c3nc(-c4cnn(C)c4)no3)CCOCC2)cc1	11.4
Cc1ccc(NC(=O)N2CCC(CO)(Nc3ccccc3)CC2)cc1	-0.405
CCOc1nnc(CN2CCC(c3cc4ccccc4[nH]3)CC2)s1	20.6
N#CC1(C(=O)N2CCOC(c3ccc(F)cc3)C2)CCCCC1 (stereo unspecified)	3.85

Compound	cytotoxicity at 10 µM [%]
Cc1nc(CNc2ccccc2CCC(F)(F)F)cs1	-8.47
O=C(CC1CCCCC1)N1CCC(O)(C(F)(F)F)C1 (stereo unspecified)	-6.58
CNC(=O)Cc1noc(-c2cc3c(s2)CCCC3)n1	0.403
N#CCCCS(=O)(=O)NC1(c2cccc(Br)c2)CC1	2.99
N#CC1COCCN1S(=O)(=O)c1ccc2c(c1)CCC2 (stereo unspecified)	4.53
CCOc1ccc(CC(=O)N(CCC(=O)OC)CC2CCCO2)cc1 (stereo unspecified)	5.04
O=C(NCC1(c2ccc(F)cc2)CCCC1)N1CCOC(CO)C1 (stereo unspecified)	0.323
COC(=O)c1ccc(NC(=O)CCc2ccco2)cc1	-10.5
CCCS(=O)(=O)N1CCCN(CCCOC)CC1	7.53
O=C(NCC1CCC1)c1ccnc(-n2ccnc2)c1	-3.67
COc1ccccc1N1CCN(CC(=O)NC(C)c2ccco2)CC1 (stereo unspecified)	-2.58
Cc1cc(NC(=O)N2CCCC(CO)C2)nn1-c1ccccc1Cl (stereo unspecified)	8.23
CS(=O)(=O)Nc1cccc(CNC(=O)c2cccs2)c1	3.86
CCCc1cc(C(=O)NCCN2C(=O)c3ccccc3C2=O)[nH]n1	2.29
CC(C)c1noc(OCC(=O)N(C)C(C)C)n1	-12.6
NC(=O)CCNC(=O)Cc1cccc(I)c1	-1.08
O=C(CNc1cccc2c1CCCC2)Nc1ccccc1Br	11.4
Cc1nn(C)c(N(C)C)c1CNCc1cccc(Cn2cccn2)c1	1.88
CCN(CC(=O)NC(C)C)S(=O)(=O)N1CCCC(C)C1 (stereo unspecified)	2.77
CC(C)c1ccc(CS(=O)(=O)CC(=O)NCc2ccccc2F)cc1	8.31
O=C(c1csc(-c2ncccn2)n1)N1CCN(C2CCCC2)CC1	4.87
COc1cccc2c1N(Cc1nc(C3CC3)no1)CCC2	11.2
Cc1ncccc1C(=O)Nc1ccc2ccn(CCN(C)C)c2c1	4.08

Compound	cytotoxicity at 10 µM [%]
CCS(=O)(=O)CC(C)NC(=O)N(C)Cc1cc(Cl)cn1C (stereo unspecified)	-1.04
Cc1nc(C(NC(=O)C2CCCC2)c2ccccc2F)no1 (stereo unspecified)	-3.79
O=C(C[S+]([O-])Cc1ccccc1F)N1CCc2sccc2C1 (stereo unspecified)	-8.02
CNS(=O)(=O)CC(=O)N(Cc1ccccc1)c1ccc(C)cc1	2.53
O=C(CN1CCOc2ccc(Cl)cc21)NCc1ncc[nH]1	-0.307
N#CCCN(CC(F)(F)F)C(=O)c1cc(-n2cccn2)ccn1	8.93
N#Cc1ccc(OC2CCN(C(=O)COCC3CCCO3)CC2)cc1 (stereo unspecified)	12.9
CCc1noc(CN(C)C(=O)COc2cccc(Cl)c2C)n1	3.86
CCN(CC)CCCN1CCC(NC(=O)OC(C)(C)C)CC1	5
Cc1oc(C(=O)O)cc1S(=O)(=O)Nc1ccc(Cl)c(Cl)c1	-0.532
CS(=O)(=O)CC1(CNc2ccc(C#N)c(C(F)(F)F)c2)CC1	9.95
Cc1nc(CC(C)C)sc1C(=O)N1CCC1	15.8
Cn1cc(CN2CCN(Cc3nccn3C)CC2)cn1	15.5
O=C(NCCNS(=O)(=O)c1ccc2c(c1)CCCC2)c1ccoc1	0.743
CC(NCc1ccncc1)c1cc(F)ccc1N1CCN(C)CC1 (stereo unspecified)	-2.98
COCCN(Cc1ccc(F)cc1Cl)C(=O)c1cccc[n+]1[O-]	8.81
CC(=O)N1CC[C@H]2OCC[C@@H](C(=O)Nc3cccnc3C)[C@H]2C1	0.0861
Cc1ncc(-c2ccnc(N3CC[C@H](O)C3)n2)c(-c2cccnc2)n1	-8.49
Cn1nccc1C(=O)N1CCOC(Cc2ccc(F)cc2)C1 (stereo unspecified)	5.08
CC(C)c1nc(CN(C)Cc2ccc(O)c(C(=O)O)c2)cs1	-4.24
Cc1cccc2c1nc(COCC(=O)O)n2-c1ccc(N)nc1	1.77
Cc1cc(NCCc2c[nH]cn2)nc(-c2cccnc2)n1	2.49
CCN1CCCC(CN2CCn3nc(CNC(=O)N(C)C)cc3C2)C1 (stereo unspecified)	-2.96

Compound	cytotoxicity at 10 µM [%]
Cc1nc(-c2ccccc2)c(C(=O)N2CCC3(CC(=O)NC3=O)C2)s1 (stereo unspecified)	-3.89
COCc1cn(C2CCN(C(=O)c3ccc(F)c(C)c3)CC2)nn1	-0.723
Cc1c(C)c(C)c2[nH]c(-c3cn(C4CCNCC4)nn3)nc2c1C	-0.966
Cc1[nH]c(=O)[nH]c(=O)c1CN1CCCC(CCc2ccc(F)cc2F)C1 (stereo unspecified)	-1.64
CN1CCN(C(=O)c2ccnc(N3CCOC(C(F)(F)F)C3)c2)CC1 (stereo unspecified)	-11.4
CCc1ccc(CN2CCNC(C(=O)N3CCN(C)CC3)C2)nc1 (stereo unspecified)	7.68
CCC(=O)N1CCCC(Cn2cc(-c3ccc(F)cc3)nn2)C1 (stereo unspecified)	2.89
COc1cccc(OCC(=O)N2CCC3(CC2)[C@H](O)C[C@@H]3OC)c1	0.866
CC(C)N1CCCC(C(=O)NC(C)(C)c2nnc(N)s2)C1 (stereo unspecified)	-2.4
CC(=O)N[C@@H]1CN(Cc2ccc(F)cc2F)C[C@H]1c1ccc(C)o1	6.39
C[C@@H]1CN(Cc2cc3ccccc3n2C)CC[C@]1(C)O	8.35
NC(=O)c1ccc(OCCCN2C[C@H](C3CC3)[C@@H](N)C2)cc1	-0.517
Cn1c(Cn2cccn2)nnc1C1CCCN(c2ccncc2F)C1 (stereo unspecified)	-0.773
CNCc1cc(F)ccc1Oc1ccc(F)cc1F	-11
CC(NC(=O)CSCC#N)c1ccc(F)cc1 (stereo unspecified)	-2.51
CN(C)c1ccc(C(=O)N2CCCC2c2cnn(C)c2)cn1 (stereo unspecified)	-1.83
O=C(O)c1cc(S(=O)(=O)Nc2ccc(F)cc2F)cc2c1OCCO2	-1.2
CNC(=O)NC(=O)C(C)N(C)CCCc1cc(-c2ccccc2)no1 (stereo unspecified)	-11.6
Cn1cc(CN2CCCN(C(=O)c3ccccn3)CC2)cn1	-0.514
O=C(c1ccc2c(c1)CCCC2)N1CCN(c2cnccn2)CC1	-1.95
Cc1cc2n(n1)CC(CNCc1ccc(-n3ccnc3C)nc1)CN2 (stereo unspecified)	-11.7
COc1ccccc1C(O)CNC(=O)Nc1cccnc1OC (stereo unspecified)	-14.7
Cc1nc(C2CCCN2C(=O)c2ccc3c(c2)nc(C)n3C)no1 (stereo unspecified)	-9.62

Compound	cytotoxicity at 10 µM [%]
CCn1cnnc1CNC(=O)N1CCC(C)CC1	2.64
Cc1nc(C2CCCN2C(=O)Cn2cncn2)no1 (stereo unspecified)	-2.51
Cc1cnn(CC2CCCCN2C(=O)c2cnc3n[nH]c(C)c3c2)c1 (stereo unspecified)	-26.2
CCc1nc(CN2CCCN(C(=O)C3CCC3)CC2)cs1	5.41
CC(C)c1nc(C2CCCN2CCc2ccncc2)no1 (stereo unspecified)	-10.8
CCOc1ccnc(N2CCN(C(=O)c3cccc(C#N)c3)CC2)n1	-3.34
O=C(CN1CCCCC1Cn1cncn1)NCCC1=CCCCC1 (stereo unspecified)	-7.59
O=C(NCCCNc1ccccc1)c1scnc1Cl	1.83
CC(C)(C)c1nnc(CN2CCn3c(nnc3C3CC3)C2)o1	4.45
COCC1CN(Cc2cc(C)on2)Cc2cnn(C)c21 (stereo unspecified)	6.22
O=C(c1ccccc1)N1CCC[C@]2(C[C@@H](OCc3ccncc3)CO2)C1	5.25
CN(C)C[C@H]1C[C@@H]2CN(Cc3ccco3)C[C@@H]2O1	-1.66
Cc1occc1C(=O)NCC1OCCc2cn(C)nc21 (stereo unspecified)	4.33
O=C(Cc1ccsc1)N1CCCC2(COCCN(CC3CC3)C2)C1 (stereo unspecified)	-127
COc1ccc(C(=O)N2CC[C@@H]3[C@H](CC2)N(C)CCS3(=O)=O)cc1	-117
O=C(C1CC1)N1CCC2(CCN(Cc3cccc(F)c3)CC2)CC1	-4.07
O=C(C[C@@H]1COC[C@H]2CN(Cc3ccc(F)cc3)C[C@@H]12)N1CCCCO1	-2.26
Cc1ccc(CN2CCC3(CC2)CCN(Cc2ccco2)CC3)cc1	2.44
O=C(NCCNS(=O)(=O)N1CCCCCC1)c1ncccc1O	-6.11
